Source: PubChem BioAssay (several laboratories)
NR2E3 ag-1 – agonists of human NR2E3 nuclear receptor | inhibition of corepressor binding, % at 3.98 µM | CHO-S Gal4-NCOR/VP16-NR2E3 two-hybrid, luciferase | hit rate 0.35% among 360,000;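 active = inhibition above the mean of all tested compounds plus 3 SD, cut at about 70% in these data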;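 note: 0% = DMSO with NR2E3 transfected cells and 100% = cells lacking NR2E3 construct; higher means lower luciferase signal from less NR2E3 corepressor binding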
Target sequence (Q9Y5X4 whole entry, looked up, the tested form may be a part): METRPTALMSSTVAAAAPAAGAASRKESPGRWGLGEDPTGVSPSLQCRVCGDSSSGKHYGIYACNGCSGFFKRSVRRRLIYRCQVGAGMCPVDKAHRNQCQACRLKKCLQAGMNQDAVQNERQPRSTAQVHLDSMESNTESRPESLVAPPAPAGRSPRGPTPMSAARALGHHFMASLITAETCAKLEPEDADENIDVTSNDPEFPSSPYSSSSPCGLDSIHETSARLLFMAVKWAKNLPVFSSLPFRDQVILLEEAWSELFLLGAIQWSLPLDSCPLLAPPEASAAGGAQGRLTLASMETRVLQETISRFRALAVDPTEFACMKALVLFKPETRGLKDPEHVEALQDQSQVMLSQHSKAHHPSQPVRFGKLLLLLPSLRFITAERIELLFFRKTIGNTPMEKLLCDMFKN
697 NFkB inh – lowers PMA/ionomycin-induced NF-kB signal in 697 B cells; 697 B-cell NF-kB luciferase reporter, 16 h; inhibition, % at 4 µM; hit rate 0.33% among 330,000; in the data active = inhibition above about 35%
FGF22 binding-1 – binders of recombinant human FGF22 by thermal shift. activity (Tm shift, normalised), % at 9.99 µM. hit rate 1.5% among 340,000. Q9HCT0. AID 651658. SYPRO orange fluorescence; percent of sucrose octasulfate shift, DMSO zero;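 active = mean Tm shift, scaled 0 neutral to 100 positive control, at about 1.3% or above, every replicate too, limit read from the data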
Jurkat NFkB inh – lowers PMA/ionomycin-induced NF-kB signal in Jurkat cells; PMA/ionomycin-induced NF-kB luciferase reporter, luminescence; inhibition, % at 4 µM; hit rate 0.53% among 330,000; AID 435003; in the data active = inhibition above about 50%
miR-122 sensor – inhibitors of miR-122 in Huh7 cells | activation (reporter increase), % at 12.5 µM | Huh7 miR-122 Renilla luciferase sensor, 48 h; neutral wells = 0, positive control = 100 | AID 602342 | hit rate 0.3% among 340,000;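 active = mean replicate activation score at least 90 and every replicate individually at or above 90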;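 note: higher luciferase means less miR-122 activity so hits act as miR-122 inhibitors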
NR2E3 ag-2 – NR2E3 (human) agonism. Q9Y5X4. GST-NR2E3/biotin-RetCOR TR-FRET, 1536-well. inhibition of corepressor binding, % at 4.78 µM. hit rate 0.12% among 320,000. AID 2300;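 active = percent inhibition above the cutoff of mean plus 3 SD of all tested compounds, set per screening campaign, cut at about 20% in these data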;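 note: 0% = DMSO wells and 100% = biotin wells as full block of FRET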
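Material: NR2E3–RetCOR corepressor complex / Incubation: Compound–protein incubation for 5 h at 4 °C / Dosing: compound at 4.8 µM, single dose / Detection: time-resolved FRET / Benchmarks: high control biotin, low control 0.6% DMSO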
FGF22 binding-2 – FGF22 (human) binding in thermal shift. shares compounds with FGF22 binding-1. recombinant FGF22 thermal shift, SYPRO orange fluorescence. thermal shift activity, °C (ΔTm) at 38 µM. hit rate 2% among 1,000;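 active = fitted rise in melting shift crosses a set limit at or below the top valid dose tested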
FGF22 TSA DP – binds human FGF22 shifting its melting temperature; shares compounds with FGF22 binding-1; Thermal shift assay, SYPRO orange, melting temperature shift; Tm shift (activity), % at 38 µM; 50 tested, under 10 active;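 active = compounds whose fitted dose curve of melting temperature shift rises past a set threshold within the tested doses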
TSA no protein – shows thermal shift signal without protein, FGF22 counter-screen | shares compounds with FGF22 binding-1 | compound-only SYPRO orange thermal shift counter-screen, no protein | AC50, µM (highest dose often 38 µM) | hit rate 2% among 1,000 | AID 743019;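 active = rising signal whose fitted curve reaches the 0.54 level within the top valid dose, showing a melting point, actives reach about 13 µM in these data; inactive = the rest, including activity in the opposite direction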; note: value is where the raw curve crosses a fixed level and not half-maximal
An asterisk follows results filed as active; i = inactive; . = no result given; [ ] = remark or other dose. The list is not random: actives were taken first. Their share in the collection is about 2.2%.

SMILES | NR2E3 ag-1 | 697 NFkB inh | FGF22 binding-1 | Jurkat NFkB inh | miR-122 sensor | NR2E3 ag-2 | FGF22 binding-2 | TSA no protein | others
N/C(=N\OC(=O)c1ccc2c(c1)OCO2)c1cccc([N+](=O)[O-])c1 | -64 | -38 | 0 | -62 | . | 0 | . | .
C[C@@H]1CCCCO[C@H](CN(C)S(=O)(=O)c2ccc(Cl)cc2)[C@@H](C)CN([C@@H](C)CO)C(=O)c2cc(NS(=O)(=O)c3ccccc3)ccc2O1 | . | . | 0 | . | . | . | . | .
COc1cc(NC(=O)C2CCC(CNS(=O)(=O)c3csc(C(N)=O)c3)CC2)cc(OC)c1 (centres undefined) | -6 | 2 | 1.8* | -12 | . | 2 | -0.31 | i
COCC#Cc1ccc2c(c1)O[C@H](CN(C)S(=O)(=O)c1ccc(OC)cc1)[C@@H](C)CN([C@H](C)CO)S2(=O)=O | . | . | 0 | . | 48[16.7 µM] | . | . | .
O=C(Nc1ccc2c(c1)[C@H]1C[C@@H](CC(=O)N3CCOCC3)O[C@H](CO)[C@H]1O2)c1cccnc1 | . | . | 0 | . | -7[16.7 µM] | . | . | .
O=C(Nc1ccc2c(c1)OCO2)N[C@H]1CC[C@@H](CCNC(=O)C2CCC2)O[C@H]1CO | . | . | 0 | . | 1[16.7 µM] | . | . | .
COc1ccc(NC(=O)COC(=O)Cc2c[nH]c3ccccc23)cc1Cl | -14 | 4 | 1.7* | 1 | 5 | . | -0.2 | i
O=C(CNC(=O)c1ccc(S(=O)(=O)N2CCCC2)cc1)N/N=C/c1ccc(F)cc1 | 6 | 29 | 1.4* | 7 | . | 0 | -0.03 | i
C[C@H](CO)N1C[C@H](C)[C@@H](CN(C)C(=O)CN(C)C)Oc2cc(C3=CCCCC3)ccc2S1(=O)=O | . | . | 1.6* | . | 1[16.7 µM] | . | 0.12[42 µM] | i
CC(C)[C@H](C)NC(=O)N(C)C[C@@H]1OCc2ccccc2-c2ccccc2C(=O)N([C@H](C)CO)C[C@H]1C | . | . | 0 | . | . | . | . | .
CCc1ccc(C(=O)NNC(=O)c2cccc(N3C(=O)CCC3=O)c2)cc1 | -15 | -11 | 19* | 4 | 5 | 1 | 0.11 | i
O=C(Nc1ccc(S(=O)(=O)N2CCOCC2)cc1)c1ccc(F)cc1 | -10 | 5 | 1.4* | -5 | . | 6 | . | i | FGF22 TSA DP=0
C[C@H]1CN([C@@H](C)CO)S(=O)(=O)c2ccc(C3=CCCCC3)cc2O[C@@H]1CN(C)C(=O)CN(C)C | . | . | 1 | . | 1[16.7 µM] | . | . | .
C/C=C/c1ccc([C@@H]2[C@@H](CN(C)C(=O)CN(C)C)N(C(=O)C3CC3)[C@H]2CO)cc1 | . | . | . | . | -7[16.7 µM] | . | . | .
O=C(C[C@H]1CC[C@@H]2[C@H](COC[C@H](O)CN2S(=O)(=O)c2cccc(F)c2)O1)Nc1ccccc1 | . | . | 2.0* | . | 2[16.7 µM] | . | 0.13[42 µM] | i
CN1C(=O)c2cc(NC(=O)c3ccc(F)c(F)c3)ccc2OC[C@H]2O[C@@H](CC(=O)N3CCOCC3)CC[C@H]21 | . | . | 0 | . | -30[16.7 µM] | . | . | .
O=C(NN=Cc1ccc(O)cc1O)c1ccccc1NS(=O)(=O)c1cccs1 | -18 | 6 | 1.9* | 7 | -7 | . | 0.24 | i
CC(C)n1c(=O)c2ccccc2n1Cc1cn(-c2ccc(Cl)cc2)nn1 | -19 | . | 2.6* | . | 9 | . | 0.39 | i
O=C(NCC[C@@H]1CC[C@H](NC(=O)c2cnccn2)[C@H](CO)O1)Nc1ccc(F)cc1 | . | . | 9.1* | . | . | . | 0.19[42 µM] | i
O=C(Nc1ccccc1)N[C@H]1CC[C@H](CCNS(=O)(=O)c2ccccc2F)O[C@@H]1CO | . | . | 0 | . | . | . | . | .
O=C(Nc1nccs1)c1ccc(S(=O)(=O)NCc2cccs2)cc1 | -5 | 3 | 1.4* | -11 | -16 | 5 | -0.055 | i
CN(C)CCCNC(=O)C[C@@H]1CC[C@H](NS(=O)(=O)c2ccc(F)cc2)[C@@H](CO)O1 | . | . | 0 | . | . | . | . | .
O=[N+]([O-])c1ccccc1-c1nc(-c2ccc(Br)o2)no1 | -116 | -172 | 0 | -113 | . | 2 | . | .
